What was measured:
MT2 = assay: Cytotoxicity against human MT2 cells by MTT assay; type: functional
[1] = system: Human immunodeficiency virus 1; assay: Antiviral activity against HIV1 3B in MT2 cells by MTT assay; type: functional, organism-based
In short: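 HIV-1 IIIB infection of MT-2 human T cells, with MTT colorimetric read-out of cell protection.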

[2] = Human immunodeficiency virus 1, 3B, MT2, read-out: EC50

Compound | CC50 (MT2) [µM] | EC50 ([1]; mt2) | EC50 [1, 2] [µM]
N#Cc1ccc(Nc2nccs2)cc1OCC1=CCCC1 | 1.7 | Not Active | 
CC/C(C)=C\COc1cc(Nc2nccs2)ccc1Cl | 18 |  | 1
N#Cc1ccc(Nc2nccs2)cc1OCc1ccco1 | 18 |  | 1.2
CC1=C(COc2cc(Nc3nccs3)ccc2Cl)CCC1 | 11 | Not Active | 
Clc1ccc(Nc2nccs2)cc1OCc1ccoc1 | 26 |  | 7
CC(C)=CCOc1cc(Nc2ncc(Br)c(N)n2)ccc1Cl | 12 |  | 0.7
Clc1ccc(Nc2nccs2)cc1OCc1ccco1 | 18 |  | 4
Clc1ccc(Nc2nccs2)cc1OCc1nccs1 | 20 | Not Active | 
COc1ccnc(Nc2ccc(C)c(OCC=C(C)C)c2)n1 | 41 |  | 0.32
N#Cc1ccc(Nc2nccs2)cc1OCc1nccs1 | 20 |  | 4.5
N#Cc1ccc(Nc2nccs2)cc1OCc1ccoc1 | 4 | Not Active | 
CC(C)=CCOc1cc(Nc2nc(C)cc(N)n2)ccc1Cl | < 0.004 | Not Active | 
CC(C)=CCOc1cc(Nc2ncccn2)ccc1Cl | 2.5 |  | 
CC(C)=CCOc1cc(Nc2nccs2)ccc1C#N | 0.75 |  | 
Clc1ccc(Nc2nccs2)cc1OCc1ccsc1 | 38 |  | 5.5
Clc1ccc(Nc2nccs2)cc1OCc1ccccc1 | 17 |  | 6
CC(C)=CCOc1cc(Nc2nccc(CO)n2)ccc1Cl | 0.22 | Not Active | 
CC(C)=CCOc1cc(Nc2nc(N)cc(Cl)n2)ccc1Cl | 0.014 | Not Active | 
N#Cc1ccc(Nc2nccs2)cc1OCc1ccsc1 | 1.1 | Not Active | 
CC(C)=CCOc1cc(Nc2nccs2)ccc1C(=O)O | 17 | Not Active | 
COc1cc(OC)nc(Nc2ccc(Cl)c(OCC=C(C)C)c2)n1 | 28 |  | 
N#Cc1ccc(Nc2nccs2)cc1OCc1cccs1 | 4.1 | Not Active | 
Clc1ccc(Nc2nccs2)cc1OCC1CCCCC1 | 15 | Not Active | 
COc1cc(N)nc(Nc2ccc(Cl)c(OCC=C(C)C)c2)n1 | 19 |  | 
Clc1ccc(Nc2nccs2)cc1OCc1cccs1 | 38 |  | 10
COCc1ccnc(Nc2ccc(Cl)c(OCC=C(C)C)c2)n1 | > 25 | Not Active | 
COc1ccc(Nc2nc(CO)cs2)cc1OCC=C(C)C | 80 |  | 9
Clc1ccc(Nc2nccs2)cc1OCC1=CCCC1 | 15 |  | 5
CSc1ccnc(Nc2ccc(Cl)c(OCC=C(C)C)c2)n1 | 2.8 |  | 

Source: ChEMBL document CHEMBL1149430, “Optimization of diarylamines as non-nucleoside inhibitors of HIV-1 reverse transcriptase” (Bioorg Med Chem Lett, 2006)
